This data set is described as follows: Micro-SPECT/CT imaging. In kind it is in vivo. The note with it: normal female ICR mice; 37 MBq i.v.; SPECT image at 30 min post injection. An outline of the steps: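 Female ICR mice, obtained at 7 weeks old from a specific pathogen-free colony, were held three weeks for quarantine and adaptation. Housing was 23 ± 2 °C, 50 ± 5% humidity, 12 h light/dark, with diet and water ad libitum. Under 2% isoflurane, lying prone, mice were imaged on a small-animal SPECT/CT with a single-pinhole high-sensitivity mouse collimator.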

Data on two substances can be found in paper PMC3834432 (Toxicological Research, 2012).

Regarding “Gly-Gly- Gly-Gly-Gly [^99mTc-tricarbonyl-Gly(5)]”, the “Blood clearance (SPECT image, words)” value is reported as “fast blood clearance”. Gly-Gly-Gly [^99mTc-tricarbonyl-Gly(3)]: the “Blood clearance (SPECT image, words)” value is “fast blood clearances” and the “Excretion / clearance from the body (SPECT image, words)” value is recorded as “good clearance property in vivo”.
